The list is not random: actives were taken first. Their share in the collection is about 2%.
S100A4 inh HTS: blocks human S100A4 binding to myosin IIA peptide. P26447. S100A4/TAMRA-MyoIIA peptide fluorescence polarization. 0.14% of 360,000 active. AID 652163. inhibition, % at 10.7 µM;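 active means mean inhibition of at least 70% across replicates, with every replicate also reaching that level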
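Material: S100A4 monomer (human). Medium: Calcium-containing HEPES buffer, pH 7.2. Probe or stimulus: labelled myosin peptide probe, 5 nM. Compound dosing: one concentration per compound. Timing: polarization read 5 min after assay mix addition, stable 5–60 min. Benchmarks: DMSO as neutral control, TFP as positive control.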
CAL PDZ FP-1: inhibitors of human CAL PDZ peptide binding; Q9HD26; purified CAL PDZ, TMR-peptide fluorescence polarization, 1 h; inhibition, % at 24.9 µM; 0.92% of 300,000 active;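 active means mean inhibition of at least 30% with at least half of replicates also reaching 30%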;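 further: 0% = DMSO neutral control and 100% = excess unlabeled competitor peptide PRC23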
CDK5 p35 inh: blocks human CDK5/p35 kinase activity | inhibition, % at 10 µM | 0.01% of 330,000 active | Recombinant CDK5/p35, ADP-Glo luminescence, 60 min | Q00535+Q15078;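 active means highest replicate inhibition of at least 50% and at least 75% of replicates reaching 50%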;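 further: plate controls were DMSO neutral control for no effect and GW8510 at 10 µM for full effect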
Target sequence (Q00535 whole entry, looked up): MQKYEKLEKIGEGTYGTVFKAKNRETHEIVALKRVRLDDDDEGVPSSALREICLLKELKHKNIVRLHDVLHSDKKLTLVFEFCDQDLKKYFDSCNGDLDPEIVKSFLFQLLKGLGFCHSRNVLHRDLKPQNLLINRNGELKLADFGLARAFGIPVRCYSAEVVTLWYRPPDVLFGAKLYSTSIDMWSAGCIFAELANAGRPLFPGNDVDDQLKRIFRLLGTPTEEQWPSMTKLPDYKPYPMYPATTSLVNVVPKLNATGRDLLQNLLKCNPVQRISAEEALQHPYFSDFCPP
Target sequence (Q15078 whole entry, looked up): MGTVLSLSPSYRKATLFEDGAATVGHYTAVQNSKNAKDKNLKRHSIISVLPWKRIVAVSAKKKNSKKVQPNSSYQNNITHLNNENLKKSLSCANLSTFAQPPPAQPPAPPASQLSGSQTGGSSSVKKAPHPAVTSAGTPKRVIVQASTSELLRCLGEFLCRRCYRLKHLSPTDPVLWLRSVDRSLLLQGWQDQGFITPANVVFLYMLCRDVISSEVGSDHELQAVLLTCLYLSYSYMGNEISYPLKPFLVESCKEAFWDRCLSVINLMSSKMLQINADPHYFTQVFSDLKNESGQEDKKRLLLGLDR
dFosB activator: activators of mouse delta FosB homodimer | purified delta FosB, TAMRA-CDK5 oligo fluorescence polarization; percent of positive-control signal above neutral wells | activation, % at 25 µM | 0.99% of 340,000 active | AID 493131;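 active means mean activation above about 17%, with every replicate also reaching it, limit read from the data, passing the limit was not always enough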
CAL PDZ FP-2: blocks peptide binding to human CAL PDZ domain | Q9HD26 | purified CAL PDZ, TMR-peptide fluorescence polarization, 1 h | inhibition, % at 20 µM | 0.02% of 330,000 active;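 active means highest replicate inhibition of at least 40%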;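 further: plate controls were DMSO neutral control wells for no effect and unlabeled competitor peptide control wells for full effect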
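System: tagged CAL PDZ domain. Schedule: 1 h room-temperature incubation prior to read. Signal: fluorescence polarization (mP). Measure: percent inhibition from loss of millipolarization.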
Statin myotox sup: protects C2C12 myotubes from simvastatin toxicity | AID 602340 | rescue of ATP level, % at 7.49 µM | 0.78% of 330,000 active | ATP luminescence, 48 h; scaled: DMSO 0, geranylgeraniol control 100;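 active means mean ATP rescue above about 67%, or every replicate alone reaching that limit, limit read from the data, passing the limit was not always enough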;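 further: myotubes were challenged with 10 µM simvastatin during compound exposure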
Active calls of the source: *; / = not tested or not shown.

SMILES	S100A4 inh HTS	CAL PDZ FP-1	CDK5 p35 inh	dFosB activator	CAL PDZ FP-2	Statin myotox sup
O=S(=O)(Nc1ccc(-c2nnc(SCc3ccc(Cl)cc3)o2)cc1)c1ccccc1	/	0	-1	2	-3	/
Cc1cc(-c2nc3ncccc3o2)ccc1N	/	0	1	-3	-2	100*
CCN(CC)CCNC(=S)Nc1ccc2nc(N3CCN(CC)CC3)cc(C)c2c1	-12	-1	-5	18*	2	-3
COc1cc2c(N3CCOCC3)cc(O)c(CC(=O)Nc3ccccc3)c2cc1OC	/	3	1	-4	-2	115*
Cc1ccc(NC(=O)Nc2ccc(C(=O)N3CCOCC3)cc2)cc1	/	-3	2	-12	-1	28
O=C1NC2(CCCCCC2)N=C1c1ccc(F)cc1	/	66*	0	-2	0	15
O=C(NC1CCCCC1)N1CC(=O)N2[C@H](C1)[C@@H](c1ccc(-c3cccnc3)cc1)[C@@H]2CO	2	/	/	/	/	/
Cc1cc(C(F)(F)F)c(C#N)c(Sc2ccccc2)n1	/	-2	1	0	/	15
CCOCCc1nnc(NC(=O)CCC2CCCCC2)s1	7	74*	0	2	-6	4
CCOCCn1c(=O)c2c(nc3n2CCN3c2ccc(C)cc2)n(C)c1=O	-4	77*	-2	5	0	-4
CCOC(=O)C(NC(C)=O)(Nc1ccc(S(=O)(=O)Nc2ncccn2)cc1)C(F)(F)F (stereo unspecified)	-3	2	0	1	-1	/
CCOc1ccccc1NC(=O)c1nnn(CC(=O)Nc2cc(C)cc(C)c2)c1N	0	-5	/	26*	-2	0
COc1cc(/C=N/NC(=O)c2ccc(CN3C(=O)c4cccc5cccc3c45)cc2)cc(OC)c1O	-4	50*	0	6	6	87*
CCOC(=O)c1c(-c2ccccc2)c[nH]c1C	5	-5	1	-7	-1	-19
Cc1sc2nc(C)n(/N=C/c3ccccc3O)c(=O)c2c1C	/	-1	1	0	0	10
COc1ccccc1OCCOc1ccc(/C=C2\C(=N)N3N=C(S(C)(=O)=O)SC3=NC2=O)cc1	-5	-12	2	-14	-5	-1
c1ccc(CNc2c3ccccc3nc3ccccc23)cc1	-4	-8	0	38*	-4	28
COC(=O)[C@@]12CCCCN1[C@H](c1ccc(-c3cccc(Cl)c3)c(OC)c1)[C@@H]1C(=O)N(C)C(=O)[C@@H]12	-10	0	0	-2	-1	137*
CCC(NS(=O)(=O)c1ccc(C)cc1)C(=O)Nc1ccc(NC(C)=O)cc1 (stereo unspecified)	/	2	0	3	-1	138*
CCOC(=O)[C@@H]1[C@H]2COc3cc(OC)ccc3[C@@H]2N2C(=O)N(c3cccc(C)c3)C(=O)[C@]12C	87*	-1	0	0	1	11
CCOc1ccc(CN(CCC#N)C(=S)NC(=O)c2ccccc2)cc1	/	5	1	-9	-1	/
C[C@@H]1CN([C@H](C)CO)C(=O)Cc2cc(NC(=O)C3CCCCC3)ccc2O[C@H]1CN(C)Cc1ccc(-c2ccccc2)cc1	7	/	/	/	/	99*
COC(=O)c1c(C)nc2nonc2c1N	1	172*	-2	-2	1	/
COc1ccc2c3c(n(C)c2c1)[C@H](CO)N(C(=O)Cc1ccccn1)CC31CCN(CC2CC2)CC1	5	/	/	/	/	/
COc1ccccc1C(c1nnnn1Cc1ccccc1)N1CCC(C(N)=O)CC1 (stereo unspecified)	/	2	3	1	-1	3
SMILES	S100A4 inh HTS	CAL PDZ FP-1	CDK5 p35 inh	dFosB activator	CAL PDZ FP-2	Statin myotox sup
CC(=O)N1CCN(c2ccc(NC(=O)c3ccc(Cl)cc3)cc2)CC1	-5	2	1	-1	-4	-3
CCCCN(C)C(=O)c1nc2ccccn2c1CN1CCN(c2ccccn2)CC1	-2	1	-1	-1	-1	-1
O=C(Nc1cccnc1)c1cccc(S(=O)(=O)Nc2cccc(Cl)c2)c1	-3	/	0	-9	-2	-4
CC(C)(C)OC(=O)N1CCNc2ccccc2C1	/	5	-2	-8	-4	96*
C[C@@H]1CN([C@H](C)CO)C(=O)c2cc(NC(=O)Nc3ccc(F)cc3)ccc2O[C@H]1CN(C)S(=O)(=O)c1ccccc1	-12	/	/	/	/	-27
Cc1ccc2nc(SCC(=O)N(CC(C)C)c3c(N)n(CC(C)C)c(=O)[nH]c3=O)[nH]c2c1	/	-4	0	-7	0	101*
CCNC(=S)NNC(=O)CC(C)C	11	36*	-1	3	-1	/
O=C(c1cc2cc(Cl)cc(Cl)c2oc1=O)N1CCOCC1	/	-3	-1	6	0	115*
CN(C)S(=O)(=O)c1ccc(S(=O)(=O)N(CC(=O)Nc2ccccc2)CC2CCCO2)cc1 (stereo unspecified)	/	6	1	-2	0	85*
CC(c1nc2ccccc2c(=O)[nH]1)N1CCN(C)CC1 (stereo unspecified)	/	-2	1	0	-1	117*
COc1ccc(OC)c(NC(=O)C2CCCN2C(=O)NC2CCCCC2)c1 (stereo unspecified)	1	-3	1	-11	-1	14
COc1ccc(S(=O)(=O)Nc2ccc3c(c2)CC(=O)N([C@@H](C)CO)C[C@H](C)[C@H](CN(C)Cc2ccccc2)O3)cc1	-1	/	/	/	/	54
CC(C)CNC(=S)NNC(=O)CC(C)O (stereo unspecified)	-5	77*	-4	-2	0	/
COc1ccc(N2CCN(C(=S)Nc3cc(C)cc(C)c3)CC2)cc1	/	0	1	-2	-2	7
CC(C)NC(=O)N(C)C[C@H]1Oc2cc(Br)ccc2S(=O)(=O)N([C@H](C)CO)C[C@H]1C	-1	/	/	/	/	-7
O=C(CN(C(=O)CCC(=O)Nc1nccs1)C1CCCC1)NCc1ccc2c(c1)OCO2	-7	0	-2	-1	/	/
O=C1OCCN1N1CCOC1=O	-3	0	-1	-2	0	113*
Cc1ccc(/C(N)=N/OC(=O)N2c3ccccc3Sc3ccccc32)cc1	/	81*	1	-7	-3	-6
CN(C)CCN(C(=O)c1ccc2ccccc2c1)c1nc2cc3c(cc2s1)OCCO3	-10	0	-1	15	-2	8
c1ccc(CNc2ncnc3ccccc23)cc1	0	-9	0	-4	0	-26
O=c1c2c3c(sc2nc2n1CCC2)CCCC3	0	-3	1	-4	0	27

Bioassay records (PubChem BioAssay)
